Measurements from article PMC5508980 (Molecular nutrition & food research, 2017).
Where a name gives a salt, the structure may show the parent alone.

Columns and labels:
Type in all cases: biochemical
recombinant HDAC3 = recombinant HDAC3 (Homo sapiens, UniProt O15379); assay: Recombinant HDAC activity assay; details: for remaining activity at 50 µM: 2 h, read-out: % HDAC activity, Class I HDACs, 3
recombinant HDAC9 = recombinant HDAC9 (Homo sapiens, UniProt Q9UKV0); assay: Recombinant HDAC activity assay; details: for remaining activity at 50 µM: 2 h, read-out: % HDAC activity, Class IIa HDACs, 9
recombinant HDAC9, sequence (Q9UKV0 whole entry): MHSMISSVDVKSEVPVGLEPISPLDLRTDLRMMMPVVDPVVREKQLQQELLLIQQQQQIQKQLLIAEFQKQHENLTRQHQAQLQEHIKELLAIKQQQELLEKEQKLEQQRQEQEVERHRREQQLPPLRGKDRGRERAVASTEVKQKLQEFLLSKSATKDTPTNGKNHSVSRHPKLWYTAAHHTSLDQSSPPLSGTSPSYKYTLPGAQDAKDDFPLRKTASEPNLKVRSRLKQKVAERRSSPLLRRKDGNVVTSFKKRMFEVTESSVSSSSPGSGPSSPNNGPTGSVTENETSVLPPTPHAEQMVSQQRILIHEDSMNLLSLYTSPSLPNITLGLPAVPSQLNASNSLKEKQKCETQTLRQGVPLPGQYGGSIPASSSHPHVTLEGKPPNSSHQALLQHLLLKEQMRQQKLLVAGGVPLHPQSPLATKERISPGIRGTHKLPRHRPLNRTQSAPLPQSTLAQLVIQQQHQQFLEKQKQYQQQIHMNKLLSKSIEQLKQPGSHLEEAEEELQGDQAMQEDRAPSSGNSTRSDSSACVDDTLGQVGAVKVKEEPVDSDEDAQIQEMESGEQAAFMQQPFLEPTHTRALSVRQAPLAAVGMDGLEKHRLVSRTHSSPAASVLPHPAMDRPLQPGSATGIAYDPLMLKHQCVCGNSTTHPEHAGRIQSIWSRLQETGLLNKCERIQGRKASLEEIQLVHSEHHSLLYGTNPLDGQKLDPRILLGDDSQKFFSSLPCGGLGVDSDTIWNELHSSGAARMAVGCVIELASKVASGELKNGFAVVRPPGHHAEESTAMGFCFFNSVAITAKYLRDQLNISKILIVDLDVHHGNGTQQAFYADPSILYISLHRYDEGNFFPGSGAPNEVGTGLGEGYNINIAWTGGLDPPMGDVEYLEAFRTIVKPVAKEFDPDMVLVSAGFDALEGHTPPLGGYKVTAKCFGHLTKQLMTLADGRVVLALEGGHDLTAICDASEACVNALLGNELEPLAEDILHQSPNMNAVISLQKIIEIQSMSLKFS

recombinant HDAC7 = target: T1, recombinant HDAC7 (Homo sapiens, UniProt Q8WUI4); assay: Recombinant HDAC activity assay; details: for % HDAC activity, Class IIa HDACs, 7: recombinant protein incubated with 50 µM compound, 2 hrs
T1 sequence (Q8WUI4 1-952): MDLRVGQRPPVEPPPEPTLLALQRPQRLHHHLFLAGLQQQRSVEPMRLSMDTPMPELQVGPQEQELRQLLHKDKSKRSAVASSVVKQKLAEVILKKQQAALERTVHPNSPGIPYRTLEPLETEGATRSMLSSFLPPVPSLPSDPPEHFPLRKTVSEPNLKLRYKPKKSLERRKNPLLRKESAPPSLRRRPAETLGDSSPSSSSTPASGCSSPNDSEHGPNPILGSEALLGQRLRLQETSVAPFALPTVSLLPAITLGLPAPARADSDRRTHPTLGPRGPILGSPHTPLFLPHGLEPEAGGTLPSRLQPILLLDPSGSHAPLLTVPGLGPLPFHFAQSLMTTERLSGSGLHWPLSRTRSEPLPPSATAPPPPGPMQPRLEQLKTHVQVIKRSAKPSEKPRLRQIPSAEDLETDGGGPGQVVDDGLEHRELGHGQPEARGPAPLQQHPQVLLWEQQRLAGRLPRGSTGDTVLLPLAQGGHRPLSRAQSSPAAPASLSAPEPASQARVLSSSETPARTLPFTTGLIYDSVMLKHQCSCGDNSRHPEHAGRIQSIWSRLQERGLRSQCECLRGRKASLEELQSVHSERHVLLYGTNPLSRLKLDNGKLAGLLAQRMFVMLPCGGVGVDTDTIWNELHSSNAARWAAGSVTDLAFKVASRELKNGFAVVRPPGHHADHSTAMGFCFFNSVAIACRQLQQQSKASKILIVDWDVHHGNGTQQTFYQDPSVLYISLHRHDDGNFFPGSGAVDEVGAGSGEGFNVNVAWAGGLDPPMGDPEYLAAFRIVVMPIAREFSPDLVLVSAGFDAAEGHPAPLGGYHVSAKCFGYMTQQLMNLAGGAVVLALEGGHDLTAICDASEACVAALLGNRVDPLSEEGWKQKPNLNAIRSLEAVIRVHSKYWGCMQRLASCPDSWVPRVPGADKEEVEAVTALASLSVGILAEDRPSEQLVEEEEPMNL

recombinant HDAC5 = recombinant HDAC5 (Homo sapiens, UniProt Q9UQL6); assay: Recombinant HDAC activity assay; details: for remaining activity at 50 µM: 2 h, read-out: % HDAC activity, Class IIa HDACs, 5
recombinant HDAC5, sequence (Q9UQL6 whole entry): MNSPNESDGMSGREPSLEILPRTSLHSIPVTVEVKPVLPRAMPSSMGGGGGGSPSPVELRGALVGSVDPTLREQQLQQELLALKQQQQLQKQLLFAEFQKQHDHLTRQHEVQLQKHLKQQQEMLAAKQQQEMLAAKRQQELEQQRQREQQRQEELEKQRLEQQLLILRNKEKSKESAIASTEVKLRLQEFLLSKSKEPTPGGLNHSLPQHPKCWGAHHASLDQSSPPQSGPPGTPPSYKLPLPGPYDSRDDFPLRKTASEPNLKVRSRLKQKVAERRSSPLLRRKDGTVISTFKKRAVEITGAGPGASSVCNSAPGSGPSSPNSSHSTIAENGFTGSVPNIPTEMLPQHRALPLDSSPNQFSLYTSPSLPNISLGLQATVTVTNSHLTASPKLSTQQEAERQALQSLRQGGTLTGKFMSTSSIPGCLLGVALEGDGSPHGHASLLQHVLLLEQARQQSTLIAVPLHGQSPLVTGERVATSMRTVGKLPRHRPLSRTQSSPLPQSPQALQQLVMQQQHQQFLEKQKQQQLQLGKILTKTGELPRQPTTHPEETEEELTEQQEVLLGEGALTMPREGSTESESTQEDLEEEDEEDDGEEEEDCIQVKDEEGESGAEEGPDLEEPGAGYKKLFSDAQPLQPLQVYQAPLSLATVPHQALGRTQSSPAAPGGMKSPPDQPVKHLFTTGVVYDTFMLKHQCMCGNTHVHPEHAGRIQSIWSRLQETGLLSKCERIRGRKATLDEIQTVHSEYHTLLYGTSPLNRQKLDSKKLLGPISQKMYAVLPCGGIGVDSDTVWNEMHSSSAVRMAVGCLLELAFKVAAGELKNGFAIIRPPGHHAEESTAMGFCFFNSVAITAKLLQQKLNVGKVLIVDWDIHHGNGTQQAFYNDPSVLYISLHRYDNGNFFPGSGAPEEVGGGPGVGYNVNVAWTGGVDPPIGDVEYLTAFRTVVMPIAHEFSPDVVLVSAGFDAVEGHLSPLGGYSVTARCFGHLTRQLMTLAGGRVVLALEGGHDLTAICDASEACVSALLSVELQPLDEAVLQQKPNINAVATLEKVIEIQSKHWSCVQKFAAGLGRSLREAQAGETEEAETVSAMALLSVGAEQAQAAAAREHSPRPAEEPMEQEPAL

recombinant HDAC6 = target: T2, recombinant HDAC6 (Homo sapiens, UniProt Q9UBN7); assay: Recombinant HDAC activity assay; details: 2 h, read-out: % HDAC activity, Class IIb HDACs, 6
T2 sequence (Q9UBN7 1-1215): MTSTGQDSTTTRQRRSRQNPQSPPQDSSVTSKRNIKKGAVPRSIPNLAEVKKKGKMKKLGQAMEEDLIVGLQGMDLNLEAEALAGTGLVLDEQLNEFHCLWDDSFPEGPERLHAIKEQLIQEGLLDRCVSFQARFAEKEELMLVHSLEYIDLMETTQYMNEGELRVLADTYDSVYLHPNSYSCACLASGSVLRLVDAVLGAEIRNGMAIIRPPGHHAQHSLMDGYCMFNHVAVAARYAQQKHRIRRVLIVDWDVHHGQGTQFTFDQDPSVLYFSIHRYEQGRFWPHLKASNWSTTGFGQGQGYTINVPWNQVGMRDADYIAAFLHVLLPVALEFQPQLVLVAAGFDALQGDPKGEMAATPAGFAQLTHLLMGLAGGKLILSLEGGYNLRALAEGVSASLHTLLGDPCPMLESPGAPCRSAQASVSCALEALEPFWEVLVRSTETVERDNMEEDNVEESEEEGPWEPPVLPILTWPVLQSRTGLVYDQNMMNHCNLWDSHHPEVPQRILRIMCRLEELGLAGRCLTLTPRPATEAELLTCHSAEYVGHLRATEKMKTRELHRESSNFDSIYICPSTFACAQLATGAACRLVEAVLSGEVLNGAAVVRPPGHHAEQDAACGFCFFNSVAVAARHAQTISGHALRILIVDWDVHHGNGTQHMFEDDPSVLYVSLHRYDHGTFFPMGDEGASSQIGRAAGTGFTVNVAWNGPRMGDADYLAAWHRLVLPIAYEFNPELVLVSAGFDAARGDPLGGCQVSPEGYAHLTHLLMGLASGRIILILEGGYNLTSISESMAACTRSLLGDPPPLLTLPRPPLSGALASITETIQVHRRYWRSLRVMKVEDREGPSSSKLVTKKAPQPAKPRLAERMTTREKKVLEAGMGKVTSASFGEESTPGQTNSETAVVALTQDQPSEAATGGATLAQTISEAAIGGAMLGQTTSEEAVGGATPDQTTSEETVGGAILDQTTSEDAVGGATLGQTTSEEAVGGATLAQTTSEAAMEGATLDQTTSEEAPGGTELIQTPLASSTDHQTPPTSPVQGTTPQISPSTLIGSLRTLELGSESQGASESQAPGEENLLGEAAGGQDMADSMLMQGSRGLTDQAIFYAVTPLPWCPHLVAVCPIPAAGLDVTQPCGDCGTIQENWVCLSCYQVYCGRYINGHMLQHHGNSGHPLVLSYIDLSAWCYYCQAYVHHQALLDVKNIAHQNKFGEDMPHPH

recombinant HDAC8 = target: T3, recombinant HDAC8 (Homo sapiens, UniProt Q9BY41); assay: Recombinant HDAC activity assay; details: for remaining activity at 50 µM: 2 h, read-out: % HDAC activity, Class I HDACs, 8; for % HDAC activity, Class I HDACs, 8: recombinant protein incubated with 50 µM compound, 2 hrs
T3 sequence (Q9BY41 1-377): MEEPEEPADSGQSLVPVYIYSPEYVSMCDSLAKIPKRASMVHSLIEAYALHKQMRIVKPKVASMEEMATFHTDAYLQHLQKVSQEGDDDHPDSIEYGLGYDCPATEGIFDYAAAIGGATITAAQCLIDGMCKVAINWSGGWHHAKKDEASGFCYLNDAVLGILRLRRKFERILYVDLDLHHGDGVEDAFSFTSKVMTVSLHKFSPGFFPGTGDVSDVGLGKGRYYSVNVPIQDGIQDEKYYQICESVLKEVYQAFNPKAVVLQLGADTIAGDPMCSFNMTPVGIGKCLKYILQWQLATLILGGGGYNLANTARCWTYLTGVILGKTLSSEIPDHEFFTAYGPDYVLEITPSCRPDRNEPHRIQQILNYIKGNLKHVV

recombinant HDAC1 = recombinant HDAC1 (Homo sapiens, UniProt Q13547); assay: Recombinant HDAC activity assay; details: for remaining activity at 50 µM: 2 h, read-out: % HDAC activity, Class I HDACs, 1
recombinant HDAC1, sequence (Q13547 whole entry): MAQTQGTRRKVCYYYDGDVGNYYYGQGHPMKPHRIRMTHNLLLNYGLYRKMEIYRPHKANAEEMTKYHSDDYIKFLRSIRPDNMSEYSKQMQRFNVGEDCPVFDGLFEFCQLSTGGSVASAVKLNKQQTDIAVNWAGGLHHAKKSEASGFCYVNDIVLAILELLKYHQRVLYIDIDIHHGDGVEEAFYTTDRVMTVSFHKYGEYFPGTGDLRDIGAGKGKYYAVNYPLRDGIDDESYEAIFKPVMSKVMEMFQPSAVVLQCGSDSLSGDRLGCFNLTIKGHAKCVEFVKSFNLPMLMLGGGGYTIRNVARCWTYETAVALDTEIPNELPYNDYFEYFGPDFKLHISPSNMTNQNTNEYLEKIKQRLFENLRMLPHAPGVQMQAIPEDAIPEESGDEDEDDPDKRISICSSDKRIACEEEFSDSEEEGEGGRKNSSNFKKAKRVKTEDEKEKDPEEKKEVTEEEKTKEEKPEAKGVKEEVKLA

recombinant HDAC2 = recombinant HDAC2 (Homo sapiens, UniProt Q92769); assay: Recombinant HDAC activity assay; details: for remaining activity at 50 µM: 2 h, read-out: % HDAC activity, Class I HDACs, 2
recombinant HDAC2, sequence (Q92769 whole entry): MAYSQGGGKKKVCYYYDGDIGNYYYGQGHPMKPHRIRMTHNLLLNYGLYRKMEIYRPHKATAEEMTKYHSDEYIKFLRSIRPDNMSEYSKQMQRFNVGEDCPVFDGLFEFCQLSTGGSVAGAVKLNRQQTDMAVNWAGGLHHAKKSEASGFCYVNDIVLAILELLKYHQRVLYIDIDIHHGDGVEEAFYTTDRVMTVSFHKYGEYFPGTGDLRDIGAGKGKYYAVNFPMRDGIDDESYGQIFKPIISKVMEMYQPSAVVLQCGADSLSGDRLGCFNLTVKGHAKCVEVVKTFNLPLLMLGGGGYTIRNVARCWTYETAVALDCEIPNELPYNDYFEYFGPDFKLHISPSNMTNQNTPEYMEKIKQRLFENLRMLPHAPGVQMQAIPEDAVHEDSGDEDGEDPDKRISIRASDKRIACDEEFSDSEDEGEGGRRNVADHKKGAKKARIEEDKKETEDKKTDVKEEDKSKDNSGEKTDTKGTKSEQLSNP

recombinant HDAC10 = target: T4, recombinant HDAC10 (Homo sapiens, UniProt Q969S8); assay: Recombinant HDAC activity assay; details: for remaining activity at 50 µM: 2 h, read-out: % HDAC activity, Class IIb HDACs, 10
T4 sequence (Q969S8 1-669): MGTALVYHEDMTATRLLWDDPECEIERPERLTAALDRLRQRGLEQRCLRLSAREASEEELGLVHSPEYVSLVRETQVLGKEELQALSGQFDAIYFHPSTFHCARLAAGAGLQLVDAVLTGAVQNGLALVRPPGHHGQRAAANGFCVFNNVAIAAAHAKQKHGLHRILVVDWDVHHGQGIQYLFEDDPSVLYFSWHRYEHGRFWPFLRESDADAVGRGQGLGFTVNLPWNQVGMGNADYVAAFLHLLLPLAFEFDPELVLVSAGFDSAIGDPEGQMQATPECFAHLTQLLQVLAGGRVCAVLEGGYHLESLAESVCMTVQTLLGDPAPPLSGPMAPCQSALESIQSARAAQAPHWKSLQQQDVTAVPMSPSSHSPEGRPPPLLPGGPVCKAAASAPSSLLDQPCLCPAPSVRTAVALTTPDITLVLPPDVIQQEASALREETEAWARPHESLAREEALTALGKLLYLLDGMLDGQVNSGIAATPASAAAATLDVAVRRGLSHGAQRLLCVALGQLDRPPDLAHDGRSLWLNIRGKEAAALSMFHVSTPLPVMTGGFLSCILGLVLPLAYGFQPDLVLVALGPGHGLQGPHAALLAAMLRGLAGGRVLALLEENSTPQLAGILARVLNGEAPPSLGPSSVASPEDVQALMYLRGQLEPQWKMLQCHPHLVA

[1] = tested on: HDAC activity in bovine cardiac tissue; assay: Natural product library screen with class-selective HDAC substrates; details: 2 hours treatment
In short: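 The screen covered 131 natural compounds against bovine cardiac tissue lysate at 30 µg protein/well in PBS (pH 7.4 lysis buffer with Triton X-100 and NaCl). Test compound for 2 h, then separate class I, IIa or IIb fluorogenic acyl-lysine-AMC substrates for 2 h at 37 °C. Developer (Triton X-100, 3 µM TSA, 0.75 mg/ml trypsin) for 20 min; fluorescence read at 360/460 nm.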

recombinant HDAC4 = recombinant HDAC4 (Homo sapiens, UniProt P56524); assay: Recombinant HDAC activity assay; details: recombinant protein incubated with 50 µM compound, 2 hrs
recombinant HDAC4, sequence (P56524 whole entry): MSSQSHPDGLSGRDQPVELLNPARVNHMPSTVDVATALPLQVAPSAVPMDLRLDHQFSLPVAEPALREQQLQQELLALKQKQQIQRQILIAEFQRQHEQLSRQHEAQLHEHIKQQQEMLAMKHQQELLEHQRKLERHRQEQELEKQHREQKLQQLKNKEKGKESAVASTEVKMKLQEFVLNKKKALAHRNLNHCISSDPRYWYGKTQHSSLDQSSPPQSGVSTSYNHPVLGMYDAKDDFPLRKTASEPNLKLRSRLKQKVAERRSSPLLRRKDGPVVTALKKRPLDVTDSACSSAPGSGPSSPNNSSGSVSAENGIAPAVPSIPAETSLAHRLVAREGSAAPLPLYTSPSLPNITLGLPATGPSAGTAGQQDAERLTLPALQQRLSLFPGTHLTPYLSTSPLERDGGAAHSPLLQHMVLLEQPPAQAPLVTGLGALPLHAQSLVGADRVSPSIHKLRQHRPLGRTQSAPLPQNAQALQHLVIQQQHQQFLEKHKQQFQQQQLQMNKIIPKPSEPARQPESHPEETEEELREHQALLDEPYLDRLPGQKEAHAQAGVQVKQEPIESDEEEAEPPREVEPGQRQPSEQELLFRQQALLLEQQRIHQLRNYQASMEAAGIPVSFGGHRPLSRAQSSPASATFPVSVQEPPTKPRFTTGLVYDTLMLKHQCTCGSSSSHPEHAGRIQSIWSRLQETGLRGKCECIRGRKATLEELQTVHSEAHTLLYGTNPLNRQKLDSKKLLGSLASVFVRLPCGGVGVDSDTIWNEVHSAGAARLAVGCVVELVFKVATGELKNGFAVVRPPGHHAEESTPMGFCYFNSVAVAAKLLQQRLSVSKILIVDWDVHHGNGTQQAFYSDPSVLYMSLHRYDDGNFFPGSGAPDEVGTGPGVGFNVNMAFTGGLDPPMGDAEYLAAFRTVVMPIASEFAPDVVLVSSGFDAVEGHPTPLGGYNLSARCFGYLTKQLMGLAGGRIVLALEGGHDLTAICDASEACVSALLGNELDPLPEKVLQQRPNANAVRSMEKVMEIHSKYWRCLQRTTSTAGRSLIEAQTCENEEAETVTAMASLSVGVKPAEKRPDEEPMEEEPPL

[2] = recombinant protein incubated with 50 µM compound, 2 hrs

recombinant HDAC3, sequence (O15379 whole entry): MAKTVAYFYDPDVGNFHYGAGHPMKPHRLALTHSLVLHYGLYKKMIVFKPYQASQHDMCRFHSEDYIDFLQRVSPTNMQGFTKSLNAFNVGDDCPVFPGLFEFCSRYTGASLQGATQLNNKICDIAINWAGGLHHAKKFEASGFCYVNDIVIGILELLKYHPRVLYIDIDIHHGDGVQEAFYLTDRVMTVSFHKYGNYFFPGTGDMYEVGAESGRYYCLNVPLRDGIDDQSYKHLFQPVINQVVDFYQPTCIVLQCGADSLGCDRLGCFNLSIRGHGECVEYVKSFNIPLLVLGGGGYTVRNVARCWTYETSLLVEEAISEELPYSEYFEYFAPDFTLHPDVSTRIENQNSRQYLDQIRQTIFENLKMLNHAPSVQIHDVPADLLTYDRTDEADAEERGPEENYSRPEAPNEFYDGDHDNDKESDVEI
recombinant HDAC3, sequence (Q9Y618 395-489 partner limits assumed): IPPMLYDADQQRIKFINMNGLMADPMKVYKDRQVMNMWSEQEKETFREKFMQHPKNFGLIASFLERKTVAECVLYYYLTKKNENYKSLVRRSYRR

Structure (SMILES)	remaining activity at 50 µM (recombinant HDAC3) [%]	remaining activity at 50 µM (recombinant HDAC9) [%]	% HDAC activity, Class IIa HDACs, 7 (recombinant HDAC7)	remaining activity at 50 µM (recombinant HDAC5) [%]	remaining activity at 50 µM (recombinant HDAC8) [%]	remaining activity at 50 µM (recombinant HDAC1) [%]	remaining activity at 50 µM (recombinant HDAC2) [%]	remaining activity at 50 µM (recombinant HDAC10) [%]	other results
O=c1cc(-c2ccccc2)oc2cc(O)c(O)c(O)c12 [Baicalein]	59.2	66.1	-	76.6					
O=C(O)[C@H]1O[C@@H](Oc2cc3oc(-c4ccccc4)cc(=O)c3c(O)c2O)[C@H](O)[C@@H](O)[C@@H]1O [Baicalin]	81.7	91.5	-	81.8	78.3	89	72.9	84.7	remaining activity at 50 µM (recombinant HDAC6): 86.2%
O=c1cc(-c2ccc(O)c(O)c2)oc2cc(O)cc(O)c12 [Luteolin]	51.4	52.3	-	59.5	52.8	60.7	49.5	55.9	catalytic HDAC activity across class I, IIa and IIb substrates, effect in words [1]: dose-dependent pan-HDAC inhibition
O=C1Nc2ccccc2/C1=C1/Nc2ccccc2C1=O [Indirubin]	56.6		-		58.4	61.5	58.7	67	remaining activity at 50 µM (recombinant HDAC6): 65.7%
COc1ccc2cc3[n+](cc2c1OC)CCc1cc2c(cc1-3)OCO2 [Berberine HCl, berberine hydrochloride]	48.3				46.8	50.5	70.3	45	remaining activity at 50 µM (recombinant HDAC6): 60.9%
O=C(O[C@@H]1Cc2c(O)cc(O)cc2O[C@@H]1c1cc(O)c(O)c(O)c1)c1cc(O)c(O)c(O)c1 [EGCG, epigallocatechin gallate]			-						% HDAC activity, Class I HDACs, 8 (recombinant HDAC8): 89.1%; % HDAC activity, Class IIa HDACs, 4 (recombinant HDAC4): 82.5%; % HDAC activity, Class IIb HDACs, 10 (recombinant HDAC10; [2]): 91.2%
O=C1c2c(O)cc(O)cc2O[C@H](c2cc(O)c(O)c(O)c2)[C@H]1O [Dihydromyricetin]	82.5	92.5		73.4	81.9	90	73.9	86.3	remaining activity at 50 µM (recombinant HDAC7; 2 h, read-out: % HDAC activity, Class IIa HDACs, 7): 94%
O=C(O)/C=C/c1ccc(O)c(O)c1 [Caffeic acid]			-						
O.O=c1c(O)c(-c2ccc(O)cc2O)oc2cc(O)cc(O)c12 [Morin hydrate]			-						% HDAC activity, Class I HDACs, 3 (recombinant HDAC3; [2]): 56.0%; % HDAC activity, Class IIa HDACs, 9 (recombinant HDAC9; [2]): 56.1%; % HDAC activity, Class I HDACs, 8 (recombinant HDAC8): 49.3%; % HDAC activity, Class I HDACs, 1 (recombinant HDAC1; [2]): 62.3%; % HDAC activity, Class I HDACs, 2 (recombinant HDAC2; [2]): 43.3%; % HDAC activity, Class IIa HDACs, 5 (recombinant HDAC5; [2]): 56.7%
O=c1c(O)c(-c2ccc(O)cc2)oc2cc(O)cc(O)c12 [Kaempferol]	66.9	70.6	-	73.5	68.7	72.8	71.7	71.6	
O=c1c(O)c(-c2cc(O)c(O)c(O)c2)oc2cc(O)cc(O)c12 [Myricetin]	59.9	77	-	65.1	60.2	68		63.4	catalytic HDAC activity across class I, IIa and IIb substrates, effect in words [1]: pan-HDAC inhibition
